# Measurements as given in PubChem BioAssay.
# Activity calls are given as the source filed them.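 The calls were made as follows, unless noted: active = fluorescence slope after compound addition differing from the mean of all screened samples at 99.7% confidence, in either direction; inactive = the rest.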
# What was measured:
# [1] = inhibitors of TNFa-induced NFkB p65 translocation, primary screen, imaging, HUVEC, MLSMR starter and 10KST1 sets (AID 438;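 active = inhibition above 20% together with a positive visual image hit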;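 also: compound added about 3h40 before a 20 min TNFalpha stimulation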;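 as to inhibition: signal is the nuclear over cytoplasmic p65 intensity ratio per well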); settings: HUVEC TNFa-induced p65 nuclear translocation; cell count: measured here: nuclei count (cytotoxicity indicator), at 2.08 µM; inhibition: at 2 µM, stronger effect = higher value, 0% TNFa-plus-vehicle, 100% no-TNFa wells
# [2] = reduction of polyQ htt aggregates in cells – imaging, exon1htt(103Q)mCFP cells, high-content imaging, primary screen (AID 483;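 active = visual image review flags a hit and inhibition of aggregation exceeds 20%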;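 also: compound exposure lasted 3 days before fixation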;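 as to nuclei count: percent of the per-plate median nuclei count of sample wells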); settings: exon1htt(103Q)mCFP cell line, aggregate imaging, at 2 µM; inhibition of aggregation: stronger effect = higher value; nuclei count: measured here: cell count, toxicity
# [3] = endothelial E-selectin expression blockers – imaging, HUVEC, immunofluorescence, MLSMR starter and 10KST1 sets, primary screen (AID 487;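 active = visually confirmed hit in the image check and inhibition above 20%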;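 as to inhibition: signal is fraction of cell area covered by stained E-selectin grains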;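 as to nuclei count: 100% = median nuclei count of all wells on the same plate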); settings: HUVEC TNFalpha-induced E-selectin immunofluorescence imaging, at 2 µM; inhibition: stronger effect = higher value; nuclei count: measured here: cell number, toxicity
# [4] = molecular target: Voltage-gated potassium channel subunit beta-2 (Rattus norvegicus) (UniProt P62483); assay: inhibitors of rat Kvbeta2 reductase activity – biochemical, NADPH fluorescence, primary screen (AID 622;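 active = fluorescence slope higher than the sample average by over 3 SD, cut at about -0.22 in these data, passing the limit was not always enough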;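 also: slope of raw intensity against log time taken from 70 to 1610 s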); settings: recombinant KvBeta, 4-cyanobenzaldehyde reduction, at 10 µM, stronger effect = higher value
# Chain of Voltage-gated potassium channel subunit beta-2 (Rattus norvegicus) (P62483 whole entry, looked up): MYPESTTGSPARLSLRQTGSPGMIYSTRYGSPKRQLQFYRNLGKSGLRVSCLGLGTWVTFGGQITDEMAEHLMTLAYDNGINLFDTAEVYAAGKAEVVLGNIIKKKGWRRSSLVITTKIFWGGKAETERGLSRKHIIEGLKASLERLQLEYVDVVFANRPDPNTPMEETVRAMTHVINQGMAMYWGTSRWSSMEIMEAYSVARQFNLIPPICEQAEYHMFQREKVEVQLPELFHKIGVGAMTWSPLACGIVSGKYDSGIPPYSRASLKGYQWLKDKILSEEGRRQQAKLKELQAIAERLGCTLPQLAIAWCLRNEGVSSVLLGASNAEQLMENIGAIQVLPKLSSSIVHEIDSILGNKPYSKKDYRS
# [5] = molecular target: Voltage-gated potassium channel subunit beta-2 (Rattus norvegicus) (UniProt P62483); assay: enhancers of rat Kvbeta2 NADPH turnover – biochemical, NADPH fluorescence, primary screen (AID 623;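 active = NADPH fluorescence slope more negative than the mean of all samples by about 3 SD, 99.7% confidence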;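 also: fluorescence intensity change per second fitted from 20 to 320 s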); settings: Recombinant KvBeta, NADPH fluorescence decrease slope, 10 min; at 10 µM; stronger effect = lower value
# [6] = molecular target: Alpha-2C adrenergic receptor (Homo sapiens) (UniProt P18825); assay: compounds altering alpha2C-coupled GIRK flux – cell-based, HEK293 alpha2C/GIRK1/2, thallium flux, primary screen (AID 624); settings: thallium flux BTC fluorescence, at 10 µM, actives lie on both sides;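 also: slope of fluorescence ratio to pre-addition baseline per second over 15 to 24 s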
# Chain of Alpha-2C adrenergic receptor (Homo sapiens) (P18825 whole entry, looked up): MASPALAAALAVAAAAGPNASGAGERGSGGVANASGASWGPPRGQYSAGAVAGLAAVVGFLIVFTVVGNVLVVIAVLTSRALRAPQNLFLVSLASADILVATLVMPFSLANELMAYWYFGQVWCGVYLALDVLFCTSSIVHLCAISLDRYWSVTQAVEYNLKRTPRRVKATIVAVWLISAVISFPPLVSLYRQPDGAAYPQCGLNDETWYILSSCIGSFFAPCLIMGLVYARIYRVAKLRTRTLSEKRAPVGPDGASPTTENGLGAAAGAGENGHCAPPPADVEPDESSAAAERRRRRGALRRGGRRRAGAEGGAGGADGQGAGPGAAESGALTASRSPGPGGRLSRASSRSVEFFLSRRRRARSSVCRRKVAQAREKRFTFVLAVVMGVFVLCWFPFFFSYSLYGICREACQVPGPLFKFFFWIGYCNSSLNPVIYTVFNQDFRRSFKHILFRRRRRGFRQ
# [7] = inhibitors of larval lipid processing in zebrafish, primary screen, whole organism, PED6 fluorescence, gall bladder and intestine (AID 686;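 active = a full or partial loss of lipid-probe fluorescence in the fish gall bladder, intestine or both, judged by eye; inactive = no fluorescence loss, or compound toxic to the fish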;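 also: larvae 5 to 7 days old with five fish per well; signal comes from phospholipase A2 cleavage of quenched PED6 carried via bile; overnight exposure to compound and PED6 before scoring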); settings: Zebrafish larvae PED6 lipid processing, fluorescence scoring; screened at 20 µM (by protocol)
# Method in brief: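 system = live zebrafish larvae aged 5-7 days, whole organism | probe or stimulus = ingested quenched lipid PED6 at 100 nM | doses = 20 µM single dose | timing = overnight exposure | detection = fluorescence microscopy with visual scoring of gall bladder and intestine | read-out = visual per-well fluorescence inhibition score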
# [8] = blockers of RIG-like receptor reporter activation – cell-based, Sendai virus stimulus, luciferase, 10K MLSCN set, TLR/RLR signaling modifier project, primary screen (AID 602276;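 active = inhibition at or above 50% at 10 µM; inactive = inhibition below 50%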;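 also: firefly luciferase from ISG56 promoter only with Renilla not read in this screen; 0% = Sendai virus plus DMSO and 100% = medium plus DMSO without virus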); settings: HEK293 RL24 IRF3 luciferase reporter, at 10 µM, stronger effect = higher value
# [9] = TLR3 IRF3 reporter activation blockers – cell-based, poly I:C stimulus, luciferase, 10K MLSCN set, primary screen (AID 602277;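 active = inhibition of the reporter signal at or above 50%; inactive = inhibition below 50%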); settings: HEK293-TLR3 RL24 IRF3 luciferase reporter, at 10 µM, stronger effect = higher value
SMILES,cell count [1],inhibition [1],inhibition of aggregation [2],nuclei count [2] [%],inhibition [3],nuclei count [3] [%],fluorescence slope [4],NADPH fluorescence slope [5],slope [6],outcome [7],inhibition [8],inhibition [9]
O=C1NC(=O)C(CC(=O)N(c2ccccc2)C2(C(=O)NC3CCCC3)CCCCC2)N1 (centres undefined),384,-1.1% (inactive),25.6% (inactive),83.3,-24.5% (inactive),108,-0.391 (inactive),-1.3e-05 (inactive),0.00517 (inactive),inactive,14.9% (inactive),11.4% (inactive)
COc1ccc(Cl)c(N2CCN(CCCNC(=O)Nc3ccc(C)cc3)CC2)c1,320,2.4% (inactive),-10.7% (inactive),98.8,16% (inactive),108,-0.479 (inactive),-5.7e-05 (inactive),0.0037 (inactive),inactive,2.1% (inactive),-5.24% (inactive)
COCCNC(=O)C(c1ccc(C)o1)N(C(=O)c1snc(C(N)=O)c1N)c1ccc(C)cc1 (centres undefined),498,-3.6% (inactive),19.7% (inactive),94,73.6% (inactive),65.5,-0.378 (inactive),-5.3e-05 (inactive),0.00521 (inactive),inactive,12.5% (inactive),7.41% (inactive)
CCOC(=O)N1CCN(C(=O)CN(Cc2ccccc2)S(=O)(=O)c2ccc(OC)c(C)c2)CC1,320,-2.3% (inactive),1.8% (inactive),106,-6.6% (inactive),70.5,-0.38 (inactive),1e-05 (inactive),0.00442 (inactive),inactive,-4.93% (inactive),1.48% (inactive)
Cc1oc2c(c1C(=O)NCc1ccccc1)CCCC2,437,1.3% (inactive),-13.6% (inactive),108,4.8% (inactive),130,-0.464 (inactive),-4.8e-05 (inactive),0.00391 (inactive),inactive,9.63% (inactive),4.5% (inactive)
COC(=O)C1=C(C)Nc2ncnn2C1c1ccco1 (centres undefined),303,-4.2% (inactive),-6.6% (inactive),100,5.2% (inactive),93.9,-0.432 (inactive),-6e-05 (inactive),0.00405 (inactive),inactive,15.5% (inactive),16.5% (inactive)
O=C(Cn1[nH]c(=O)c2ccccc2c1=O)OCC(=O)N1CCCc2ccccc21,335,4.2% (inactive),-9% (inactive),98.2,-37% (inactive),117,-0.389 (inactive),-6e-05 (inactive),0.00579 (inactive),inactive,8.5% (inactive),10.3% (inactive)
O=C(Nc1ccncc1)c1cc2ccccc2o1,165,2.1% (inactive),35.8% (inactive),101,-106% (inactive),140,-0.382 (inactive),-4.4e-05 (inactive),0.00527 (inactive),inactive; toxic,-36.5% (inactive),-115% (inactive)
Cc1cc(C)nc(SCc2ccc3nonc3c2)n1,634,-4.3% (inactive),-20.5% (inactive),114,12.3% (inactive),97.4,-0.282 (inactive),-1.3e-05 (inactive),0.00664 (inactive),inactive; toxic,8.18% (inactive),10.6% (inactive)
O=C(c1cccc2c1C(=O)N(Cc1cccnc1)C2)N1CCN(c2ccccc2)CC1,941,9.3% (inactive),-5.7% (inactive),103,-104% (inactive),135,-0.365 (inactive),-6e-05 (inactive),0.00499 (inactive),inactive,13.7% (inactive),9.9% (inactive)
CC(=O)N1CN(C2CCCC2)Cc2c1sc1c2CCCC1,793,-14% (inactive),11.7% (inactive),99.2,26.2% (inactive),90.6,-0.433 (inactive),-1.9e-07 (inactive),0.00682 (inactive),inactive,5.21% (inactive),20% (inactive)
COc1ccc(S(=O)(=O)N2CCN(S(=O)(=O)c3ccc4c(c3)OCCO4)CC2)cc1C,377,4% (inactive),-8.3% (inactive),114,15.9% (inactive),85,-0.223 (inactive),-5.5e-05 (inactive),0.00641 (inactive),inactive,16.8% (inactive),26.6% (inactive)
